# In article PMC10084868 (International Journal of Nanomedicine, 2023):
# Legend:
# zebrafish haematopoiesis = experiment: Haemoglobin; format: in vivo; details: zebrafish embryos; F1 starting from 0.4 µg/mL; haemoglobin staining and video
# Method in brief: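 Shield-stage embryos were exposed to the formulation at 0.4 µg/mL and raised to the 20-somite stage, then given 0.003% (final) phenylthiourea to block pigmentation. They were then rinsed and fixed in 4% paraformaldehyde.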
# [1] = humans; cited from earlier work
# [2] = powdered drugs, reported previously; cited from earlier work
SMILES,effect on blood circulation / haematopoiesis (zebrafish haematopoiesis),increase of bioavailability of CUR with concomitant PP vs CUR alone [1] [%],dissolution rate (release) of powdered drug [2]
"COc1cc(/C=C/C(=O)CC(=O)/C=C/c2ccc(O)c(OC)c2)ccc1O [CUR, Curcumin]",did not affect haematopoiesis,2000,less than 20%
"O=C(/C=C/C=C/c1ccc2c(c1)OCO2)N1CCCCC1 [PP, Piperine]",did not affect haematopoiesis,–,less than 20%
